Common to all, as to assay type: functional
The subject of assay [1] is Staphylococcus aureus. Description: Reduction in bioluminescent methicillin-sensitive Staphylococcus aureus Xen29 in neutropenic CD1 mouse with peritonitis at 100 mg/kg, po after 4 hrs relative to control. Details: scale not given: the % may be the effect or the level left. The method, boiled down:
(§1)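 Neutropenia was induced with cyclophosphamide 150 mg/kg i.p. at day −4 and 100 mg/kg i.p. at day −1. Mice were then infected i.p. with Xen-29 (2 × 10^7 to 5 × 10^8 CFU) in 6% mucin (n = 5/group) and dosed once, s.c. or by gavage, at 1 h. Luminescence was imaged hourly under anesthesia, 0–5 h postdosing. Mean region-of-interest flux is given as percent reduction versus time-matched saline (10 ml/kg s.c.) controls.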

Assay [2] relates to Staphylococcus aureus. Description: Antimicrobial activity against bioluminescent methicillin-susceptible Staphylococcus aureus Xen29. Summed up:
(§2)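 MIC by broth microdilution following CLSI guidelines against bioluminescent lux-carrying strains (Xen-1 plasmid-borne lux, Xen-29 chromosomal lux), grown overnight in Mueller-Hinton broth at 37°C.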

Assay [3] relates to Staphylococcus aureus. Description: Antibacterial activity against methicillin-susceptible Staphylococcus aureus Xen29 infected neutropenic CD1 mouse assessed as mortality at 100 mg/kg, po within 24 hrs. The note with it: Xen29, 24 h. Summed up: (§3)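 Female CD-1 mice (20–25 g) were made neutropenic with cyclophosphamide i.p. at 150 mg/kg 4 days and 100 mg/kg 1 day before infection. They were infected i.p. with a lethal dose of lux strain (2 × 10^7 to 5 × 10^8 CFU/mouse) suspended in 6% hog gastric mucin. A single s.c. or gavage dose was given 1 h later. Survivors were counted daily for 7 days, n=5/group.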

The test system of assay [4] is Staphylococcus aureus. Description: Reduction in bioluminescent methicillin-sensitive Staphylococcus aureus Xen29 in neutropenic CD1 mouse with peritonitis at 100 mg/kg, po after 5 hrs relative to control. Details: scale not given: the % may be the effect or the level left. Summed up:
as §1

Assay [5] has as its system Staphylococcus aureus. Nature of the assay: Antimicrobial activity against bioluminescent methicillin-resistant Staphylococcus aureus Xen1. Summed up:
as §2

Assay [6] concerns Staphylococcus aureus. Description: Reduction in bioluminescent methicillin-resistant Staphylococcus aureus Xen1 in neutropenic CD1 mouse with peritonitis at 100 mg/kg, po after 5 hrs relative to control. Set-up: scale not given: the % may be the effect or the level left. The method, boiled down: (§4)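 Cyclophosphamide-neutropenic female CD-1 mice (150 mg/kg i.p. day −4, 100 mg/kg day −1) were infected i.p. with a lethal inoculum in 6% mucin. A single s.c. or gavage dose was given 1 h later. Mice were anesthetized and imaged hourly to 5 h. Region-of-interest total flux (photons/s/cm2) was averaged over 5 mice. Percent reduction is relative to time-matched saline (10 ml/kg s.c.) controls.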

Assay [7] has as its system Staphylococcus aureus. Description: Reduction in bioluminescent methicillin-sensitive Staphylococcus aureus Xen29 in immunocompetent CD1 mouse with peritonitis at 100 mg/kg, po after 5 hrs relative to control. Set-up: scale not given: the % may be the effect or the level left. The method, boiled down: (§5)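 Peritonitis in healthy female CD-1 mice (n = 5/group): i.p. Xen-29 (2 × 10^7 to 5 × 10^8 CFU) in 6% mucin, then a single s.c. or gavage dose at 1 h. Controls got saline 10 ml/kg s.c. Mice were anesthetized hourly (pentobarbital 60 mg/kg i.p. or isoflurane) and imaged ventral side up for 1–5 min, to 5 h postdosing. Total flux (photons/s/cm2) over the infected region was averaged per group. Percent reduction is versus time-matched saline controls.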

Assay [8] deals with Staphylococcus aureus. Nature of the assay: Reduction in bioluminescent methicillin-sensitive Staphylococcus aureus Xen29 in neutropenic CD1 mouse with peritonitis at 100 mg/kg, po after 3 hrs relative to control. Set-up: scale not given: the % may be the effect or the level left. Summed up: as §1
Assay [9] has as its system Staphylococcus aureus. Nature of the assay: Reduction in bioluminescent methicillin-sensitive Staphylococcus aureus Xen29 in immunocompetent CD1 mouse with peritonitis at 100 mg/kg, po after 3 hrs relative to control. Set-up: scale not given: the % may be the effect or the level left. The method, boiled down:
as §5

Assay [10] deals with Staphylococcus aureus. Description: Antibacterial activity against methicillin-susceptible Staphylococcus aureus Xen29 infected neutropenic CD1 mouse assessed as mortality at 100 mg/kg, po after 4 days. Summed up:
as §3

Assay [11] relates to Staphylococcus aureus. Nature of the assay: Reduction in bioluminescent methicillin-resistant Staphylococcus aureus Xen1 in neutropenic CD1 mouse with peritonitis at 100 mg/kg, po after 3 hrs relative to control. Set-up: scale not given: the % may be the effect or the level left. The method, boiled down:
as §4

For assay [12], the system named is Staphylococcus aureus. Description: Antibacterial activity against methicillin-resistant Staphylococcus aureus Xen1 infected neutropenic CD1 mouse assessed as mortality at 100 mg/kg, po after 4 days. The method, boiled down:
as §3

The subject of assay [13] is Staphylococcus aureus. Description: Reduction in bioluminescent methicillin-resistant Staphylococcus aureus Xen1 in neutropenic CD1 mouse with peritonitis at 100 mg/kg, po after 2 hrs relative to control. Details: scale not given: the % may be the effect or the level left. The method, boiled down:
as §4

Assay [14] relates to Staphylococcus aureus. Nature of the assay: Antibacterial activity against methicillin-resistant Staphylococcus aureus Xen1 infected neutropenic CD1 mouse assessed as mortality at 100 mg/kg, po within 24 hrs. The note with it: Xen1, 24 h. Summed up: as §3
Assay [15] has as its system Staphylococcus aureus. Nature of the assay: Reduction in bioluminescent methicillin-sensitive Staphylococcus aureus Xen29 in immunocompetent CD1 mouse with peritonitis at 100 mg/kg, po after 4 hrs relative to control. Set-up: scale not given: the % may be the effect or the level left. The method, boiled down:
as §5

The test system of assay [16] is Staphylococcus aureus. Nature of the assay: Antibacterial activity against methicillin-susceptible Staphylococcus aureus Xen29 infected neutropenic CD1 mouse assessed as mouse survival at 50 mg/kg, sc after 24 hrs. The note with it: route subcutaneous. The method, boiled down:
as §3

Assay [17] concerns Staphylococcus aureus. Nature of the assay: Reduction in bioluminescent methicillin-resistant Staphylococcus aureus with peritonitis Xen1 in immunocompetent CD1 mouse at 50 mg/kg, sc after 3 hrs relative to control. Details: scale not given: the % may be the effect or the level left. Conditions: route subcutaneous. Summed up: (§6)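 Peritonitis in healthy female CD-1 mice: lethal i.p. inoculum in 6% mucin, single s.c. dose 1 h later. Mice were anesthetized hourly (isoflurane inhalation or pentobarbital 60 mg/kg i.p.) and imaged ventral side up for 1–5 min. Total flux (photons/s/cm2) was taken over the infected-site region of interest and averaged over 5 mice. Percent reduction is versus saline-treated (10 ml/kg s.c.) controls at the same time point.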

Assay [18] deals with Staphylococcus aureus. Nature of the assay: Antibacterial activity against methicillin-resistant Staphylococcus aureus Xen1 infected neutropenic CD1 mouse assessed as mortality at 50 mg/kg, sc after 7 days. Conditions: 168 h, route subcutaneous. Summed up: as §3
Assay [19] relates to Staphylococcus aureus. Nature of the assay: Reduction in bioluminescent methicillin-sensitive Staphylococcus aureus Xen29 in immunocompetent CD1 mouse with peritonitis at 50 mg/kg, sc after 3 hrs relative to control. Details: scale not given: the % may be the effect or the level left. Conditions: route subcutaneous. The method, boiled down:
as §5

The test system of assay [20] is Staphylococcus aureus. Description: Antibacterial activity against methicillin-resistant Staphylococcus aureus Xen1 infected neutropenic CD1 mouse assessed as mouse survival at 50 mg/kg, sc after 24 hrs. Conditions: route subcutaneous. Summed up: as §3
The test system of assay [21] is Staphylococcus aureus. Description: Antibacterial activity against methicillin-resistant Staphylococcus aureus Xen1 infected nonneutropenic CD1 mouse assessed as mouse survival at 50 mg/kg, sc after 7 days. The note with it: 168 h, route subcutaneous. The method, boiled down: (§7)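 Healthy female CD-1 mice (20–25 g) were infected i.p. with a lethal dose of lux strain (2 × 10^7 to 5 × 10^8 CFU/mouse) from an overnight Mueller-Hinton culture suspended in 6% hog gastric mucin. A single s.c. dose was given 1 h post-inoculation. Survival was recorded daily for 7 days, n=5/group.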

Assay [22] concerns Staphylococcus aureus. Description: Reduction in bioluminescent methicillin-sensitive Staphylococcus aureus Xen29 in neutropenic CD1 mouse with peritonitis at 50 mg/kg, sc after 4 hrs relative to control. Details: scale not given: the % may be the effect or the level left. Conditions: route subcutaneous. Summed up: as §1
The subject of assay [23] is Staphylococcus aureus. Nature of the assay: Reduction in bioluminescent methicillin-resistant Staphylococcus aureus Xen1 in neutropenic CD1 mouse with peritonitis at 50 mg/kg, sc after 5 hrs relative to control. Details: scale not given: the % may be the effect or the level left. The note with it: route subcutaneous. The method, boiled down: as §4
Assay [24] deals with Staphylococcus aureus. Description: Reduction in bioluminescent methicillin-sensitive Staphylococcus aureus Xen29 in neutropenic CD1 mouse with peritonitis at 50 mg/kg, sc after 3 hrs relative to control. Set-up: scale not given: the % may be the effect or the level left. Conditions: route subcutaneous. Summed up:
as §4

Assay [25] relates to Staphylococcus aureus. Nature of the assay: Reduction in bioluminescent methicillin-resistant Staphylococcus aureus Xen1 in neutropenic CD1 mouse with peritonitis at 50 mg/kg, sc after 2 hrs relative to control. Set-up: scale not given: the % may be the effect or the level left. The note with it: route subcutaneous. Summed up: as §4
Assay [26] concerns Staphylococcus aureus. Description: Antibacterial activity against methicillin-susceptible Staphylococcus aureus Xen29 infected nonneutropenic CD1 mouse assessed as mouse survival at 50 mg/kg, sc after 7 days. Conditions: 168 h, route subcutaneous. The method, boiled down: as §7
Assay [27] deals with Staphylococcus aureus. Nature of the assay: Reduction in bioluminescent methicillin-sensitive Staphylococcus aureus Xen29 in neutropenic CD1 mouse with peritonitis at 50 mg/kg, sc after 2 hrs relative to control. Set-up: scale not given: the % may be the effect or the level left. Conditions: route subcutaneous. Summed up: as §1
The subject of assay [28] is Staphylococcus aureus. Description: Reduction in bioluminescent methicillin-sensitive Staphylococcus aureus Xen29 in immunocompetent CD1 mouse with peritonitis at 50 mg/kg, sc after 4 hrs relative to control. Set-up: scale not given: the % may be the effect or the level left. Conditions: route subcutaneous. Summed up:
as §5

The test system of assay [29] is Staphylococcus aureus. Nature of the assay: Antibacterial activity against methicillin-susceptible Staphylococcus aureus Xen29 infected neutropenic CD1 mouse assessed as mortality at 50 mg/kg, sc after 7 days. The note with it: 168 h, route subcutaneous. Summed up: as §3
Assay [30] relates to Staphylococcus aureus. Nature of the assay: Reduction in bioluminescent methicillin-sensitive Staphylococcus aureus Xen29 in neutropenic CD1 mouse with peritonitis at 50 mg/kg, sc after 5 hrs relative to control. Set-up: scale not given: the % may be the effect or the level left. The note with it: route subcutaneous. Summed up: as §1
Assay [31] relates to Staphylococcus aureus. Nature of the assay: Reduction in bioluminescent methicillin-sensitive Staphylococcus aureus Xen29 in immunocompetent CD1 mouse with peritonitis at 50 mg/kg, sc relative to control. Set-up: scale not given: the % may be the effect or the level left. The note with it: route subcutaneous. Summed up: as §5
Assay [32] has as its system Staphylococcus aureus. Description: Reduction in bioluminescent methicillin-resistant Staphylococcus aureus Xen1 in immunocompetent CD1 mouse with peritonitis at 50 mg/kg, sc after 2 hrs relative to control. The note with it: route subcutaneous. Set-up: scale not given: the % may be the effect or the level left. The method, boiled down:
as §6

For assay [33], the system named is Staphylococcus aureus. Description: Reduction in bioluminescent methicillin-sensitive Staphylococcus aureus Xen29 in immunocompetent CD1 mouse with peritonitis at 50 mg/kg, sc after 5 hrs relative to control. Set-up: scale not given: the % may be the effect or the level left. Conditions: route subcutaneous. The method, boiled down: as §6

Values after ≈ are worked out from the molar mass of the structure shown.

`CC(=O)NC[C@H]1CN(c2ccc(N3CCOCC3)c(F)c2)C(=O)O1` [LINEZOLID]: the Activity with Staphylococcus aureus [1] is reported as 89%; in the assay on Staphylococcus aureus [4], 96.6%; in the assay with Staphylococcus aureus [6], 99.2%; in the assay with Staphylococcus aureus [7] it was 90%; in the assay with Staphylococcus aureus [8], 68%; with Staphylococcus aureus [9] it was 59%. Also, the Activity with Staphylococcus aureus [10] is listed as 100%; in the assay on Staphylococcus aureus [11], 98%; in the assay with Staphylococcus aureus [12] it was 100%; with Staphylococcus aureus [13], 91%; with Staphylococcus aureus [15], 85%. The figures for the minimum inhibitory concentration (MIC) in the assay with Staphylococcus aureus [2] and against Staphylococcus aureus [5] were 1 µg/mL (≈ 2.96 µM) and 0.5 µg/mL (≈ 1.48 µM), respectively. Also, the survival at 100 mg/kg in the assay with Staphylococcus aureus [3] and in the assay with Staphylococcus aureus [14] was 100% each time.
Consider `CCCCCCCCCC(=O)N[C@@H](Cc1c[nH]c2ccccc12)C(=O)N[C@H](CC(N)=O)C(=O)N[C@@H](CC(=O)O)C(=O)N[C@@H]1C(=O)NCC(=O)N[C@@H](CCCN)C(=O)N[C@@H](CC(=O)O)C(=O)N[C@H](C)C(=O)N[C@@H](CC(=O)O)C(=O)NCC(=O)N[C@H](CO)C(=O)N[C@@H]([C@H](C)CC(=O)O)C(=O)N[C@@H](CC(=O)c2ccccc2N)C(=O)O[C@@H]1C`, for which the survival at 50 mg/kg in the assay with Staphylococcus aureus [16] was 100%; in the assay with Staphylococcus aureus [18] it was 40%; with Staphylococcus aureus [20], 100%; with Staphylococcus aureus [21], 100%; in the assay with Staphylococcus aureus [26], 100%; in the assay with Staphylococcus aureus [29], 40%. Also, the Activity was 97% in the assay with Staphylococcus aureus [17]; 96% in the assay with Staphylococcus aureus [19]; 99.4% in the assay on Staphylococcus aureus [22]; 99.9% with Staphylococcus aureus [23]; 98% in the assay on Staphylococcus aureus [24]; 93% in the assay with Staphylococcus aureus [25]. The Activity is 92% in the assay with Staphylococcus aureus [27]; 98% in the assay with Staphylococcus aureus [28]; > 99.7% with Staphylococcus aureus [30]; 90% in the assay on Staphylococcus aureus [31]; 89% in the assay with Staphylococcus aureus [32]; 99% in the assay with Staphylococcus aureus [33]. The minimal inhibitory concentration (MIC) was found to be 1 µg/mL (≈ 0.617 µM) against Staphylococcus aureus [2] and 0.5 µg/mL (≈ 0.309 µM) in the assay on Staphylococcus aureus [5].

As usually defined, the MIC is the lowest concentration found to suppress growth.

The record behind these values is ChEMBL document CHEMBL1144463, “Rapid bactericidal activity of daptomycin against methicillin-resistant and methicillin-susceptible Staphylococcus aureus peritonitis in mice as measured with bioluminescent bacteria” (2007).
